Measurements gathered from unrelated publications.
Protocols differ between the studies behind these lines.
MLNR: Motilin receptor (MLNR, Homo sapiens, UniProt O43193)
PTGS2: Prostaglandin G/H synthase 2 (PTGS2, Ovis aries, UniProt P79208)
GSK3B: Glycogen synthase kinase-3 beta (GSK3B, Homo sapiens, UniProt P49841)
AVPR1A: Vasopressin V1a receptor (AVPR1A, Homo sapiens, UniProt P37288)
PDK2: [Pyruvate dehydrogenase (acetyl-transferring)] kinase isozyme 2, mitochondrial (PDK2, Homo sapiens, UniProt Q15119)

`COc1cc(NC(C)=O)c(Cl)cc1C(=O)Nc1nccs1` has an inhibition of 21.6% (MLNR; cell-free assay; 10 µM).
With `C[C@@H]1O[C@@H](OC[C@H]2O[C@@H](Oc3c(-c4ccc(O)cc4)oc4cc(O)cc(O)c4c3=O)[C@H](O[C@@H]3O[C@H](CO)[C@@H](O)[C@H](O)[C@H]3O)[C@@H](O)[C@@H]2O)[C@H](O)[C@H](O)[C@H]1O` the inhibition was 53.8% (PTGS2; enzyme activity, inhibitor, absorbance; 50 µM).
`O=C(C1CCCCC1)N1CC(=O)N2CCc3ccccc3C2C1` (centres unmarked) has an inhibition of 8.2% (GSK3B; enzyme activity, inhibitor, ADP detection; 100 µM).
For `O=c1c(O)c(-c2ccc(O)cc2)oc2cc(O[C@@H]3O[C@H](CO)[C@@H](O)[C@H](O)[C@H]3O)cc(O)c12`, the inhibition was 66.3% (PTGS2; enzyme activity, inhibitor, absorbance; 50 µM).
`Cc1c(C(N)=O)cc([N+](=O)[O-])cc1[N+](=O)[O-]` gave an inhibition of 17.1% (GSK3B; enzyme activity, inhibitor, ADP detection; 100 µM).
For `O=C(CSc1nc2nccnc2c(=O)n1CCc1ccccc1)Nc1nccs1`, the inhibition was -11% (Phosphatidylinositol 4-kinase type 2-beta (PI4K2B, Homo sapiens, UniProt Q8TCG2); enzyme activity, inhibitor; 10 µM).
With `O=C1N=C(N2CCCCN2)S/C1=C\c1ccc(F)cc1O` the inhibition was less than 10% (AVPR1A; ligand displacement, radioligand; 10 µM).
With `CNc1cc(Oc2cc(C(=O)Nc3cc(N4CCN(C)CC4)cc(C(F)(F)F)c3)ccc2C)ncn1` the inhibition was -98.4% (1-phosphatidylinositol 3-phosphate 5-kinase (PIKFYVE, Homo sapiens, UniProt Q9Y2I7); target engagement in cells, inhibitor, chemoproteomics; Huh-7; 1 µM).
The inhibition of `O=C(c1ccc(Cl)cc1)N(Cc1ccccc1)C1CCCCC1` is reported as 47.7% (AVPR1A; cell-free assay; 10 µM).
`O=c1c(O[C@@H]2O[C@H](CO)[C@@H](O)[C@H](O)[C@H]2O)c(-c2ccc(O)cc2)oc2cc(O)cc(O)c12` gave an inhibition of 55.1% (PTGS2; enzyme activity, inhibitor, absorbance; 50 µM).
`Ic1cccc2cnccc12` gave an inhibition of 2% (Protein mono-ADP-ribosyltransferase TIPARP (TIPARP, Homo sapiens, UniProt Q7Z3E1); enzyme activity, inhibitor; 10 µM).
`CN1CC(Oc2cnc(C#N)cc2-c2ccn3nc(NC(=O)C4CC4)cc3c2)C1` has an inhibition of 17% (PDK2; enzyme activity, inhibitor; 1 µM).
For `CC[C@H]1C(=O)OC[C@@H]1Cc1cncn1C.O=[N+]([O-])O`, the inhibition was 28.2% (GSK3B; enzyme activity, inhibitor, ADP detection; 100 µM).
`CN(C)C1CCN(CC#Cc2nn(C3CCCC3)c3nc(NCc4ccccc4)ncc23)C1` (centres unmarked) has an inhibition of 6% (Protein-tyrosine kinase 6 (PTK6, Homo sapiens, UniProt Q13882); enzyme activity, inhibitor, FRET; 10 µM).
With `COc1cc([C@@H]2c3cc4c(cc3[C@@H](O[C@@H]3O[C@@H]5CO[C@@H](C)O[C@H]5[C@H](O)[C@H]3O)[C@H]3COC(=O)[C@H]23)OCO4)cc(OC)c1O` the inhibition was 15.4% (GSK3B; enzyme activity, inhibitor, ADP detection; 100 µM).
`CC/C(=N\NC(=O)NCc1cccc(O)c1)c1ccc(O)c(C)c1O` gave an inhibition of -2.1% (PDK2; enzyme activity, inhibitor; 0.1 µM).
`COC(=O)C1=C(C#N)NC(C)=C(C(=O)OC(C)C)C1c1cccc([N+](=O)[O-])c1` (centres unmarked) gave an inhibition of 25.3% (GSK3B; enzyme activity, inhibitor, ADP detection; 100 µM).
The inhibition of `Oc1cccc(Nc2nc(-c3ccc(F)cc3F)cs2)c1` is reported as 6.5% (MLNR; cell-free assay; 10 µM).
For `CCc1cccc2c3c([nH]c12)C(CC)(CC(=O)O)OCC3` (centres unmarked), the inhibition was 40.8% (GSK3B; enzyme activity, inhibitor, ADP detection; 100 µM).
With `CCN(CC)c1ccc(C2=NNC(=O)CC2C)cc1[N+](=O)[O-]` (centres unmarked) the inhibition was 2% (High affinity cGMP-specific 3',5'-cyclic phosphodiesterase 9A (PDE9A, Homo sapiens, UniProt O76083); enzyme activity, inhibitor; 0.1 µM).
